Data: ChEMBL document CHEMBL4765263, “Design, synthesis, biological evaluation of 6-(2-amino-1H-benzo[d]imidazole-6-yl)quinazolin-4(3H)-one derivatives as novel anticancer agents with Aurora kinase inhibition” (Eur J Med Chem, 2020)
Activity calls are given as the source filed them. No cut-off for these calls is given here.

Columns and labels:
PC-3 = test: Cytotoxicity against human PC-3 cells assessed as reduction in cell viability incubated for 72 hrs by MTT assay; format: functional, cell-based; settings: PC-3, 72 h
Outline: (§1)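 MTT viability assay. Cells kept in DMEM with 10% FBS at 37 °C and 5% CO2. Seeded at 5×10^3 cells per well and exposed to a range of compound concentrations from 20 mM DMSO stocks. IC50 is the mean of triplicate measurements.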

MDA-MB-231 [1] = test: Cytotoxicity against human MDA-MB-231 cells assessed as reduction in cell viability incubated for 72 hrs by MTT assay; format: functional, cell-based; settings: MDA-MB-231, 72 h; outline: as §1
SH-SY5Y = test: Cytotoxicity against human SH-SY5Y cells assessed as reduction in cell viability incubated for 72 hrs by MTT assay; format: functional, cell-based; outline: as §1
[2] = Solubility of compound in water; format: physicochemical; settings: buffer
MDA-MB-231 [3] = test: Induction of cell cycle arrest in human MDA-MB-231 cells assessed as S phase accumulation at 2 uM incubated for 24 hrs by PI staining based flow cytometry analysis (reference value: 38.65 %); format: functional
MDA-MB-231 [4] = test: Induction of apoptosis in human MDA-MB-231 cells assessed as necrotic cells at 1 uM incubated for 48 hrs by annexin V-FITC and PI staining based flow cytometry analysis (reference value: 3.08 %); format: functional
MDA-MB-231 [5] = test: Induction of cell cycle arrest in human MDA-MB-231 cells assessed as G0/G1 phase accumulation at 1 uM incubated for 24 hrs by PI staining based flow cytometry analysis (reference value: 42.84 %); format: functional
Aurora kinase A = target: T1, Aurora kinase A (Homo sapiens, UniProt O14965); test: Inhibition of Aurora A (unknown origin) incubated for 1 hrs by HTRF assay
T1 sequence (O14965 whole entry): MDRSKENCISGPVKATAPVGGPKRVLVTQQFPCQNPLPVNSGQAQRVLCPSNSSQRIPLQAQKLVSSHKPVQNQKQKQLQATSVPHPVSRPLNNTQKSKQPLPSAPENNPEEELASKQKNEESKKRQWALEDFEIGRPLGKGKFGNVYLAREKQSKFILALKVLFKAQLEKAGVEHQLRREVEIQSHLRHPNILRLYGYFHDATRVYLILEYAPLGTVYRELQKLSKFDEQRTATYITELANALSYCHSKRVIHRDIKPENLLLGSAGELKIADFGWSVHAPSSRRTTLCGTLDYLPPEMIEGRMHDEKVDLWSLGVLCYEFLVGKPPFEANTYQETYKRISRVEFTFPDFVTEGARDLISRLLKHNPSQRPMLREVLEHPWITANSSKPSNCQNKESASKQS

MDA-MB-231 [6] = test: Induction of cell cycle arrest in human MDA-MB-231 cells assessed as G0/G1 phase accumulation at 4 uM incubated for 24 hrs by PI staining based flow cytometry analysis (reference value: 42.84 %); format: functional
MDA-MB-231 [7] = test: Induction of apoptosis in human MDA-MB-231 cells assessed as late apoptotic cells at 1 uM incubated for 48 hrs by annexin V-FITC and PI staining based flow cytometry analysis (reference value: 2.52 %); format: functional
Aurora kinase B = Aurora kinase B (Homo sapiens, UniProt Q96GD4); test: Inhibition of Aurora B (unknown origin) incubated for 1 hrs by HTRF assay
Sequence of Aurora kinase B (Q96GD4 whole entry): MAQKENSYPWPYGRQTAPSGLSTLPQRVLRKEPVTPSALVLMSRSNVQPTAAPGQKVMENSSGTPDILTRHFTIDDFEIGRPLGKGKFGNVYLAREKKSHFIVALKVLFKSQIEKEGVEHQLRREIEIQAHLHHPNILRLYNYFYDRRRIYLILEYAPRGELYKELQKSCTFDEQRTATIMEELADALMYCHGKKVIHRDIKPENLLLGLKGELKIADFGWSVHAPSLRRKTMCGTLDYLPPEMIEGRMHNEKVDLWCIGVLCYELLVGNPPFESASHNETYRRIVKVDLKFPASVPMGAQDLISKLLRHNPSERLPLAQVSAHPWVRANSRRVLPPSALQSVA

MDA-MB-231 [8] = test: Induction of cell cycle arrest in human MDA-MB-231 cells assessed as increase G2/M phase accumulation incubated for 24 hrs by PI staining based flow cytometry analysis; format: functional; settings: dose 1-4 µM
[9] = target: T2, Aurora kinase A (Homo sapiens) (UniProt O14965); test: Inhibition of Aurora A in human MDA-MB-231 cells assessed as reduction in Histone H3 phosphorylation incubated for 24 hrs by Western blot analysis; format: cell-based; settings: dose 1-4 µM
T2 sequence (whole entry): T1 sequence (O14965 whole entry)
Outline: (§2)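 MDA-MB-231 cells exposed to DMSO or drug at set concentrations for 24 h. Western blot for phospho-Aurora A at Thr288 or phospho-histone H3 at Ser10, with total Aurora A, histone H3 and GAPDH antibodies also used. Bands quantified by densitometry.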

MDA-MB-231 [10] = test: Induction of apoptosis in human MDA-MB-231 cells assessed as early apoptotic cells at 2 uM incubated for 48 hrs by annexin V-FITC and PI staining based flow cytometry analysis (reference value: 3.90 %); format: functional
MDA-MB-231 [11] = test: Cytotoxicity against human MDA-MB-231 cells assessed as cell shrinkage at >1 uM incubated for 48 hrs; format: functional, cell-based; settings: dose microM >1, time 48.0 hrs
MDA-MB-231 [12] = test: Induction of cell cycle arrest in human MDA-MB-231 cells assessed as S phase accumulation at 1 uM incubated for 24 hrs by PI staining based flow cytometry analysis (reference value: 38.65 %); format: functional
MDA-MB-231 [13] = test: Induction of apoptosis in human MDA-MB-231 cells assessed as increase in caspase-3 cleavage at 1 to 4 uM incubated for 48 hrs by Western blot analysis; format: functional, cell-based; settings: dose 1-4 µM
Outline: (§3)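 MDA-MB-231 cells treated for 48 h at set concentrations. Cleaved PARP, cleaved caspase-3 and cleaved caspase-9 detected by Western blot and quantified by densitometry. Mean ± SEM, n = 3.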

MDA-MB-231 [14] = test: Antiproliferative activity against human MDA-MB-231 cells assessed as reduction in cell growth incubated for 48 hrs; format: functional, cell-based; settings: dose 0.5-2 µM
MDA-MB-231 [15] = test: Induction of cell cycle arrest in human MDA-MB-231 cells assessed as S phase accumulation at 4 uM incubated for 24 hrs by PI staining based flow cytometry analysis (reference value: 38.65 %); format: functional
MDA-MB-231 [16] = test: Induction of apoptosis in human MDA-MB-231 cells assessed as early apoptotic cells at 1 uM incubated for 48 hrs by annexin V-FITC and PI staining based flow cytometry analysis (reference value: 3.90 %); format: functional
MDA-MB-231 [17] = test: Induction of cell cycle arrest in human MDA-MB-231 cells assessed as G2/M phase accumulation at 2 uM incubated for 24 hrs by PI staining based flow cytometry analysis (reference value: 16.62 %); format: functional
MDA-MB-231 [18] = test: Cytotoxicity against human MDA-MB-231 cells assessed as cell blebbing at >1 uM incubated for 48 hrs; format: functional, cell-based; settings: dose microM >1, time 48.0 hrs
MDA-MB-231 [19] = test: Induction of apoptosis in human MDA-MB-231 cells assessed as viable cells at 2 uM incubated for 48 hrs by annexin V-FITC and PI staining based flow cytometry analysis (reference value: 90.49 %); format: functional; settings: read-out: Activity
MDA-MB-231 [20] = test: Induction of apoptosis in human MDA-MB-231 cells assessed as viable cells at 4 uM incubated for 48 hrs by annexin V-FITC and PI staining based flow cytometry analysis (reference value: 90.49 %); format: functional; settings: read-out: Activity
MDA-MB-231 [21] = test: Induction of apoptosis in human MDA-MB-231 cells assessed as early apoptotic cells at 4 uM incubated for 48 hrs by annexin V-FITC and PI staining based flow cytometry analysis (reference value: 3.90 %); format: functional
MDA-MB-231 [22] = test: Induction of apoptosis in human MDA-MB-231 cells assessed as increase in caspase-9 cleavage at 1 to 4 uM incubated for 48 hrs by Western blot analysis; format: functional, cell-based; settings: dose 1-4 µM; outline: as §3
MDA-MB-231 [23] = test: Induction of cell cycle arrest in human MDA-MB-231 cells assessed as G2/M phase accumulation at 5 uM incubated for 16 hrs by PI staining based flow cytometry analysis (reference value: 16.62 %)
MDA-MB-231 [24] = test: Induction of apoptosis in human MDA-MB-231 cells assessed as necrotic cells at 4 uM incubated for 48 hrs by annexin V-FITC and PI staining based flow cytometry analysis (reference value: 3.08 %); format: functional
[25] = target: T2, Aurora kinase A (Homo sapiens); test: Inhibition of Aurora A in human MDA-MB-231 cells assessed as reduction in Aurora Thr288 residue phosphorylation incubated for 24 hrs by Western blot analysis; format: cell-based; settings: dose 1-4 µM; outline: as §2
MDA-MB-231 [26] = test: Induction of apoptosis in human MDA-MB-231 cells assessed as viable cells at 1 uM incubated for 48 hrs by annexin V-FITC and PI staining based flow cytometry analysis (reference value: 90.49 %); format: functional; settings: read-out: Activity
MDA-MB-231 [27] = test: Induction of apoptosis in human MDA-MB-231 cells assessed as necrotic cells at 2 uM incubated for 48 hrs by annexin V-FITC and PI staining based flow cytometry analysis (reference value: 3.08 %); format: functional
MDA-MB-231 [28] = test: Induction of cell cycle arrest in human MDA-MB-231 cells assessed as G0/G1 phase accumulation at 2 uM incubated for 24 hrs by PI staining based flow cytometry analysis (reference value: 42.84 %); format: functional
MDA-MB-231 [29] = test: Induction of apoptosis in human MDA-MB-231 cells assessed as late apoptotic cells at 4 uM incubated for 48 hrs by annexin V-FITC and PI staining based flow cytometry analysis (reference value: 2.52 %); format: functional
MDA-MB-231 [30] = test: Induction of apoptosis in human MDA-MB-231 cells assessed as increase in PARP cleavage at 1 to 4 uM incubated for 48 hrs by Western blot analysis; format: functional, cell-based; settings: dose 1-4 µM; outline: as §3
MDA-MB-231 [31] = test: Induction of apoptosis in human MDA-MB-231 cells; format: functional, cell-based; settings: dose 1-4 µM
MDA-MB-231 [32] = test: Induction of cell cycle arrest in human MDA-MB-231 cells assessed as G2/M phase accumulation at 1 uM incubated for 24 hrs by PI staining based flow cytometry analysis (reference value: 16.62 %); format: functional
[33] = test system: MDA-MB-231 (Homo sapiens); test: Anticlonogenic activity against human MDA-MB-231 cells assessed as inhibition of colony formation at 0.5 to 2 uM incubated for 72 hrs followed by replacement of medium and measured after 10 days by crystal violet staining based visual analysis; settings: dose 0.5-2 µM
MDA-MB-231 [34] = test: Induction of apoptosis in human MDA-MB-231 cells assessed as late apoptotic cells at 2 uM incubated for 48 hrs by annexin V-FITC and PI staining based flow cytometry analysis (reference value: 2.52 %); format: functional

`O=C(Nc1nc2ccc(-c3ccc4ncn(CCN5CCOCC5)c(=O)c4c3)cc2[nH]1)C1CC1` gave an IC50 (PC-3) of 11200 nM, an IC50 (MDA-MB-231 [1]) of 1610 nM and an IC50 (SH-SY5Y) of 7330 nM.

In the case of `CCN(CC)C(=O)Nc1nc2ccc(-c3ccc4ncn(CCN5CCOCC5)c(=O)c4c3)cc2[nH]1`, the solubility [2] is reported as “Soluble”, the IC50 (PC-3) is reported as 8130 nM and the IC50 (MDA-MB-231 [1]) is reported as 1760 nM. The IC50 (SH-SY5Y) was 2520 nM.

`CCC(=O)Nc1nc2ccc(-c3ccc4ncn(CCN5CCOCC5)c(=O)c4c3)cc2[nH]1` gave an Activity (MDA-MB-231 [3]) of 25.43%, an Activity (MDA-MB-231 [4]) of 4.02% and an Activity (MDA-MB-231 [5]) of 36.36%. The IC50 (Aurora kinase A) was 21.9 nM, the Activity (MDA-MB-231 [6]) was 5.59% and the Activity (MDA-MB-231 [7]) was 2.71%. For the same molecule, the IC50 (Aurora kinase B) was 273 nM, the Activity (MDA-MB-231 [8]) was “Dose-dependent effect” and the inhibition [9] was “Dose-dependent effect”. The Activity (MDA-MB-231 [10]) was 11.61%, the Activity (MDA-MB-231 [11]) was “Active” and the Activity (MDA-MB-231 [12]) was 38.28%. The Activity (MDA-MB-231 [13]) was “Active”, the Activity (MDA-MB-231 [14]) was “Dose-dependent effect” and the Activity (MDA-MB-231 [15]) was 6.99%. For the same molecule, the Activity (MDA-MB-231 [16]) was 4.27%, the Activity (MDA-MB-231 [17]) was 39.38% and the Activity (MDA-MB-231 [18]) was “Active”. For the same molecule, the viability at 2 µM (MDA-MB-231 [19]) was 68.2%, the viability at 4 µM (MDA-MB-231 [20]) was 53.4% and the Activity (MDA-MB-231 [21]) was 15.33%. The IC50 (PC-3) was 1090 nM, the Activity (MDA-MB-231 [22]) was “Active” and the IC50 (MDA-MB-231 [1]) was 380 nM. The Activity (MDA-MB-231 [23]) was 76.19%, the Activity (MDA-MB-231 [24]) was 15.91% and the inhibition [25] was “Dose-dependent effect”. For the same molecule, the viability at 1 µM (MDA-MB-231 [26]) was 89%, the Activity (MDA-MB-231 [27]) was 11.9% and the IC50 (SH-SY5Y) was 770 nM. For the same molecule, the Activity (MDA-MB-231 [28]) was 28.68%, the Activity (MDA-MB-231 [29]) was 15.41% and the Activity (MDA-MB-231 [30]) was “Active”. The Activity (MDA-MB-231 [31]) was “Dose-dependent effect”, the Activity (MDA-MB-231 [32]) was 21.84% and the Activity [33] was “Active”. It also gave an Activity (MDA-MB-231 [34]) of 8.25%.

Molecule `CCC(=O)Nc1nc2ccc(-c3ccc4nc(CN5CCN(C(=O)CC)CC5)n(C)c(=O)c4c3)cc2[nH]1` has an IC50 (PC-3) of over 20000 nM, an IC50 (MDA-MB-231 [1]) of over 20000 nM and an IC50 (SH-SY5Y) of 5490 nM.

`CCC(=O)Nc1nc2ccc(-c3ccc4ncn(CCCN5CCOCC5)c(=O)c4c3)cc2[nH]1` gave an IC50 (PC-3) of 3210 nM, an IC50 (MDA-MB-231 [1]) of 1220 nM and an IC50 (SH-SY5Y) of 1680 nM.

Work on `CCS(=O)(=O)Nc1nc2ccc(-c3ccc4ncn(C)c(=O)c4c3)cc2[nH]1` yielded an IC50 (PC-3) of over 20000 nM, an IC50 (MDA-MB-231 [1]) of over 20000 nM and an IC50 (SH-SY5Y) of over 20000 nM.
